According to ChEMBL document CHEMBL3525985, “Regiospecificity and stereospecificity of human UDP-glucuronosyltransferases in the glucuronidation of estriol, 16-epiestriol, 17-epiestriol, and 13-epiestradiol” (Drug Metab Dispos, 2013):
Blank lines part the entries; values can stand above or below the compound they belong to.

Key:
Assay type in all cases: ADME
[1] = target: T1, UDP-glucuronosyltransferase 2B4 (Homo sapiens, UniProt P06133); experiment: Drug metabolism assessed as recombinant human C-terminal His-tagged UGT2B4-mediated 13-epiestradiol-17-glucuronide formation at 200 uM after 15 to 60 mins by HPLC analysis in presence of UDPGA; conditions: recombinant enzyme
T1 sequence (P06133 whole entry): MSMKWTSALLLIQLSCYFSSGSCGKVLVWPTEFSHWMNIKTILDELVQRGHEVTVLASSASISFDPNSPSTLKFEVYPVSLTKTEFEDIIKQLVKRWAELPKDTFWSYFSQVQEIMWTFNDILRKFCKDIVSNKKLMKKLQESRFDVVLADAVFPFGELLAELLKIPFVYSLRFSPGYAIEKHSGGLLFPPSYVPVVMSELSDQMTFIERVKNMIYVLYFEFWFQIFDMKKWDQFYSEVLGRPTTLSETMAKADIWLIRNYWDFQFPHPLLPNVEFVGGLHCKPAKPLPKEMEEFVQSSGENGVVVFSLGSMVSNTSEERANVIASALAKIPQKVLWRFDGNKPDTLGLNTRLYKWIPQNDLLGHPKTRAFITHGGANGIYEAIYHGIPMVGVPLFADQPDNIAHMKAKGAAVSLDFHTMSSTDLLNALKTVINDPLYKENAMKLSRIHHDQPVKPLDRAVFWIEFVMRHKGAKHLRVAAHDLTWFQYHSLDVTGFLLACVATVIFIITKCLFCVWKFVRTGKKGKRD
Outline: (§1)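 Screening at a single substrate concentration of 200 μM, in triplicate. The reaction used 5 or 50 µg of UGT-enriched insect cell membranes in 50 mM phosphate pH 7.4 with 10 mM MgCl₂ and 5 mM UDPGA, 10% final DMSO. Incubation was 15–60 min at 37°C. Perchloric acid stopped the reaction and supernatants were analysed by HPLC. Controls lacked UDPGA. Rates were normalized to relative UGT expression level.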

[2] = target: T2, UDP-glucuronosyltransferase 1A3 (Homo sapiens, UniProt P35503); experiment: Drug metabolism assessed as recombinant human C-terminal His-tagged UGT1A3-mediated 13-epiestradiol-3-glucuronide formation at 200 uM after 15 to 60 mins by HPLC analysis in presence of UDPGA; conditions: recombinant enzyme; outline: as §1
T2 sequence (P35503 whole entry): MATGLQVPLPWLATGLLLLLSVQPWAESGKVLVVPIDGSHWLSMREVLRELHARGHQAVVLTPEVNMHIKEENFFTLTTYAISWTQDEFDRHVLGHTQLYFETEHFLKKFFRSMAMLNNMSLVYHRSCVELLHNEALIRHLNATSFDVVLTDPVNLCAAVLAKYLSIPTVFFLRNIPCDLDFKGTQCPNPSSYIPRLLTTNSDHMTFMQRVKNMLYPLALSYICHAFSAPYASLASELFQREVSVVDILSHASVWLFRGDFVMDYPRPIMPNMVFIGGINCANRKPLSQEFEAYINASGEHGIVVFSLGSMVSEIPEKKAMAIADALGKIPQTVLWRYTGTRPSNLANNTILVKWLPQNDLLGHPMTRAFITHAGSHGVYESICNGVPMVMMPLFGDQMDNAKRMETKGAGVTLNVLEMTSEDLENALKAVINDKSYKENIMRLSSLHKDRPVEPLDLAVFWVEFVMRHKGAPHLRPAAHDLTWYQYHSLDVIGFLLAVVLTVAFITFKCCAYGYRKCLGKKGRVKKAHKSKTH

[3] = target: T1, UDP-glucuronosyltransferase 2B4; experiment: Drug metabolism assessed as recombinant human C-terminal His-tagged UGT2B4-mediated 16-epiestriol-16-glucuronide formation after 15 to 60 mins by Michaelis-Menten equation analysis in presence of UDPGA; conditions: recombinant enzyme
[4] = Drug metabolism in human intestine microsomes assessed as 16-epiestriol-16-glucuronide formation after 15 to 60 mins by Michaelis-Menten equation analysis in presence of UDPGA
Outline: (§2)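 Pooled human intestine microsomes (6 donors), 0.5 or 10 µg, with alamethicin at 5% of total protein. Incubated with 50 mM phosphate pH 7.4, 10 mM MgCl₂, 5 mM UDPGA and 10% DMSO for 15–60 min at 37°C. Each glucuronide regioisomer quantified by HPLC, in triplicate, with substrate consumption at or below 10%.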

[5] = target: T3, UDP-glucuronosyltransferase 2B7 (Homo sapiens, UniProt P16662); experiment: Inhibition of recombinant human C-terminal His-tagged UGT2B7 after 15 to 60 mins by Michaelis-Menten equation analysis in presence of UDPGA
T3 sequence (P16662 whole entry): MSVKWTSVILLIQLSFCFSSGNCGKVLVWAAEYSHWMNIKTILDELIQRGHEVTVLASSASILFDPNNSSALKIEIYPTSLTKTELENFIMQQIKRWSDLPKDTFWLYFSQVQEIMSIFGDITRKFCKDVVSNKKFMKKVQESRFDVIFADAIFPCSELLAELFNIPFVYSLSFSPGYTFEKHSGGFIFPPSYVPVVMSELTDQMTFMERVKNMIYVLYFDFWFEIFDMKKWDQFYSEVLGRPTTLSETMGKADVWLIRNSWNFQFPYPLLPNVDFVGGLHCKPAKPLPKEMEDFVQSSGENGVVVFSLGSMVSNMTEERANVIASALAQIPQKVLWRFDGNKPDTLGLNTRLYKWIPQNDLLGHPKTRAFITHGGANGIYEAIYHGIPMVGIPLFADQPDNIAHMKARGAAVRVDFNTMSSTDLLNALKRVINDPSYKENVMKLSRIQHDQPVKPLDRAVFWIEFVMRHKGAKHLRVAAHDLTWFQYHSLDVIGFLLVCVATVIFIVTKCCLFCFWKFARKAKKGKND
Outline: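 Kinetics with His-tagged UGT-enriched insect-cell membranes (5 or 50 µg): aglycone 0.2–300 µM in 10% DMSO, 5 mM UDPGA, 10 mM MgCl₂, 50 mM phosphate pH 7.4, 15–60 min at 37°C. Substrate consumption kept at or below 10%. Glucuronides quantified by HPLC in triplicate, rates normalized to expression, and data fitted to Michaelis-Menten.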

[6] = Drug metabolism in human intestine microsomes assessed as estriol-3-glucuronide formation after 15 to 60 mins by Michaelis-Menten equation analysis in presence of UDPGA; outline: as §2

- Drug metabolism [1]: metabolite_detected
- Drug metabolism [2]: metabolite_detected
SMILES: C[C@@]12CC[C@@H]3c4ccc(O)cc4CC[C@H]3[C@@H]1CC[C@@H]2O

- Drug metabolism [3]: 5 pmol/min/mg
- Km [4]: 43 µM
- Vmax [4]: 1480 pmol/min/mg
- Ki [5]: 162 µM
SMILES: C[C@]12CC[C@@H]3c4ccc(O)cc4CC[C@H]3[C@@H]1C[C@H](O)[C@@H]2O [EPIESTRIOL]

- Km [6]: 75 µM
- Vmax [6]: 839 pmol/min/mg
SMILES: C[C@]12CC[C@@H]3c4ccc(O)cc4CC[C@H]3[C@@H]1C[C@@H](O)[C@@H]2O [ESTRIOL]
